Screening data: PubChem BioAssay, several laboratories
Casp6 inh: inhibitors of human caspase-6; inhibition, % at 12.5 µM; AID 686996; purified caspase-6, Z-VEID-R110 cleavage fluorescence; actives 0.53% (n = 350,000); P55212;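 active = mean inhibition across replicates at least about 35%, with every replicate also reaching that limit, limit read from the data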
HCV NS3 hel inh: blocks Hepatitis C virus NS3 helicase unwinding; NS3 helicase DNA unwinding, Cy5 molecular beacon fluorescence; inhibition, % at 10.9 µM; actives 0.56% (n = 290,000);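 active = inhibition above the mean of all tested compounds plus 3 SD, set per campaign, cut at about 35% in these data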
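Compound dosing – single dose, 10.9 µM nominal final, DMSO 0.8% final · System – NS3 helicase fragment of HCV · Buffer or medium – MOPS pH 6.5, MgCl2, DTT, Tween20, BSA · Signal – Cy5 beacon fluorescence read at start and 1 h · Also added – annealed dual-labelled DNA beacon duplex, ATP-started · Schedule – 1 h at 25 °C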
DNMT1 inh: inhibitors of human DNMT1; inhibition (reported as % activation of signal), % at 10 µM; actives 0.83% (n = 360,000); DNMT1 molecular beacon, Hinp1I cleavage, fluorescence
NSD2 inh: blocks human histone methyltransferase NSD2. O96028. NSD2 peptide methylation, AlphaScreen, 120 min. inhibition, % at 12.5 µM. actives 0.54% (n = 310,000). AID 743445
AlphaScreen art: counter-screen for NSD2 inhibitors: AlphaScreen artifacts; AID 1053174; actives 9.4% (n = 1,500); AlphaScreen artifact counterscreen, preloaded methylated H4 peptide; shares compounds with NSD2 inh; AC35, µM (series often up to 10 µM); call rule not given here
Each line names hits and unclear results; the compound was inactive in the other large screens (follow-up assays come after a bar, where shown). Shown are actives, neighbours in structure and some others; about 1.5% of the full set was active somewhere. Rule as the data show it, unless noted: active = inhibition above about 50%; inactive = the rest.

O=C1NC(=O)C(Sc2ccccc2[N+](=O)[O-])C(=O)N1	Casp6 inh 37.7, NSD2 inh 85.4 | AlphaScreen art inactive
COCCCNC(=O)c1c(NC(=O)c2ccco2)n(Cc2ccccc2)c2nc3ccccc3nc12	NSD2 inh 105.6 (no result: Casp6 inh) | AlphaScreen art inactive
O=[N+]([O-])c1ccc(N(CCO)CCO)c2c1no[n+]2[O-]	NSD2 inh 134.6 (no result: HCV NS3 hel inh) | AlphaScreen art inactive
CN1/C(=C\C=C\C2=[N+](C)c3ccc4ccccc4c3C2(C)C)C(C)(C)c2ccccc21	none (no result: Casp6 inh, DNMT1 inh, NSD2 inh)
COC1C(O)C(C)OC(OC2C(Oc3cccc4c(O)c5c(=O)oc6ccc(C)c7c(=O)oc(c34)c5c67)OC(C)C(O)C2O)C1O (stereo not drawn)	NSD2 inh 66.1 (no result: HCV NS3 hel inh) | AlphaScreen art inactive
COc1cccc(-c2ccc([C@@H]3[C@@H](CO)N4CCCCN(C(=O)Cc5ccncc5)C[C@H]34)cc2)c1	none (no result: HCV NS3 hel inh, DNMT1 inh, NSD2 inh)
COc1ccc(CC2C(=O)N(c3ccccc3)C(=O)N(c3ccccc3)C2=O)c(OC)c1	none (no result: Casp6 inh)
CN1CCN(c2ccc(Cl)cc2N)CC1	none
Nc1ccc(C2(c3ccc(N)cc3)CN3CCC2CC3)cc1	NSD2 inh 176.4 (no result: Casp6 inh) | AlphaScreen art inactive
O=C(Cc1ccncc1)N1CCCCN2[C@H](CO)[C@H](c3ccc(-c4ccncc4)cc3)[C@@H]2C1	none (no result: HCV NS3 hel inh, DNMT1 inh, NSD2 inh)
COC(=O)[C@@H]1[C@@H](CO)[C@@H]2Cn3c(ccc(/C=C/c4ccccc4)c3=O)[C@H]1N2C(=O)C1CC1	none (no result: HCV NS3 hel inh, DNMT1 inh, NSD2 inh)
O=C(Cc1ccccn1)N1CCCCN2[C@H](CO)[C@@H](c3ccc(C#Cc4ccccc4)cc3)[C@@H]2C1	none (no result: HCV NS3 hel inh, DNMT1 inh, NSD2 inh)
COC(=O)[C@H]1[C@H](CO)[C@H]2Cn3c(ccc(-c4ccccc4)c3=O)[C@@H]1N2CC1CCCCC1	none (no result: HCV NS3 hel inh, DNMT1 inh, NSD2 inh)
Cc1ccc(N2C(=O)NC(=O)/C(=C/c3ccc(OC(=O)c4cccs4)cc3)C2=O)cc1	NSD2 inh 127.4 (no result: Casp6 inh) | AlphaScreen art inactive
Clc1ccccc1NC1=NCCCS1	none
Cc1ccccc1-c1ccc([C@H]2[C@@H](CO)N3CCCCN(C(=O)Cc4ccccn4)C[C@@H]23)cc1	none (no result: HCV NS3 hel inh, DNMT1 inh, NSD2 inh)
Nc1c(C(=O)NCC2CCCO2)c2nc3ccccc3nc2n1Cc1ccco1 (stereo not drawn)	none
CCCCNC(=O)c1c(N)n(CCCOC)c2nc3ccccc3nc12	NSD2 inh 106.0 (no result: Casp6 inh) | AlphaScreen art inactive
COc1ccc(-c2ccc3n(c2=O)C[C@H]2[C@H](CO)[C@@H](C(=O)O)[C@@H]3N2C(=O)c2ccccc2F)cc1	none (no result: HCV NS3 hel inh, DNMT1 inh, NSD2 inh)
CCOC(=O)c1c(NS(=O)(=O)c2ccccc2)n(CCCOC)c2nc3ccccc3nc12	NSD2 inh 68.2 (no result: Casp6 inh) | AlphaScreen art inactive
CCCC(=O)NC1=C(N2CC2)C(=O)C(NC(=O)CCC)=C(N2CC2)C1=O	NSD2 inh 92.1 (no result: HCV NS3 hel inh) | AlphaScreen art inactive
COCCNC(=O)c1c(N)n(CCC(C)C)c2nc3ccccc3nc12	none (no result: Casp6 inh)
Nc1c(C(=O)NC2CCCC2)c2nc3ccccc3nc2n1CC1CCCO1 (stereo not drawn)	NSD2 inh 81.7 (no result: Casp6 inh) | AlphaScreen art inactive
COc1ccc(N2C(=O)NC(=O)/C(=C/c3cccc(OC(=O)c4cccs4)c3)C2=O)cc1Cl	none (no result: DNMT1 inh)
Clc1ccccc1Nc1ncnc(-n2cccc2)n1	NSD2 inh 128.4 (no result: Casp6 inh) | AlphaScreen art inactive
CN(C)C(=O)On1c(-c2ccccc2)nc2ccc(Cl)cc21	none (no result: Casp6 inh)
C/C=C/c1ccc(C2[C@@H]3CN(C(=O)CN(C)C)C[C@H]2N3)cc1 (stereo partly drawn)	none (no result: HCV NS3 hel inh, DNMT1 inh, NSD2 inh)
COC(=O)[C@@H]1[C@@H](CO)[C@@H]2Cn3c(ccc(-c4cncnc4)c3=O)[C@H]1N2S(=O)(=O)c1ccccc1C	none (no result: HCV NS3 hel inh, DNMT1 inh, NSD2 inh)
COCCN1C(=O)/C(=C/c2c(OC)cc(OC)cc2OC)C(=O)N(c2ccccc2)C1=O	NSD2 inh 51.7 | AlphaScreen art inactive
CCNCCNc1ccc([N+](=O)[O-])c2cccnc12	NSD2 inh 100.5 | AlphaScreen art inactive
Cc1cccc(N=Nc2ccc(N(C)C)cc2)c1	NSD2 inh 50.8 | AlphaScreen art 8.41µM
CC(=O)NC1=C(N2CC2C)C(=O)C(NC(C)=O)=C(N2CC2C)C1=O (stereo not drawn)	Casp6 inh 37.7, NSD2 inh 114.6 (no result: HCV NS3 hel inh) | AlphaScreen art inactive
CC(=O)N(C)C1=Nc2ccc(Cl)cc2C(c2ccccc2)=[N+]([O-])C1	NSD2 inh 54.4 (no result: HCV NS3 hel inh) | AlphaScreen art inactive
COc1ccc(-c2ccc([C@H]3[C@H](CO)N4CCCCN(C(=O)Cc5ccccc5)C[C@@H]34)cc2)cc1	none (no result: HCV NS3 hel inh, DNMT1 inh, NSD2 inh)
CN(C)c1ccccc1	none (no result: HCV NS3 hel inh)
CCOc1cc(/C=C2\C(=O)NC(=O)N(CCc3ccc(F)cc3)C2=O)ccc1O	NSD2 inh 53.5 | AlphaScreen art inactive
COC(=O)[C@@H]1[C@@H](CO)[C@@H]2Cn3c(ccc(-c4ccccc4)c3=O)[C@H]1N2CC1CCOCC1	none (no result: HCV NS3 hel inh, DNMT1 inh, NSD2 inh)
CCC(=NCCCN(CC)CC)c1c(O)n(C2CCCCC2)c(=O)[nH]c1=O	NSD2 inh 51.4 (no result: Casp6 inh) | AlphaScreen art inactive
Cc1ccccc1-c1ccc([C@H]2[C@H]3CN(C(=O)Cc4ccccn4)CCCCN3[C@H]2CO)cc1	none (no result: HCV NS3 hel inh, DNMT1 inh, NSD2 inh)
Cc1ccc(OC(=O)N(C)C[C@H]2OCc3ccccc3-c3c(n(C)c4ccccc34)C(=O)N([C@H](C)CO)C[C@H]2C)cc1	none (no result: HCV NS3 hel inh, DNMT1 inh, NSD2 inh)
CCN1/C(=C/C=C/C2=[N+](CC)c3ccccc3C2(C)C)C(C)(C)c2ccccc21	NSD2 inh 55.0 (no result: HCV NS3 hel inh) | AlphaScreen art inactive
COCCCn1c(N)c(C(=O)OCCOC)c2nc3ccccc3nc21	NSD2 inh 72.6 (no result: Casp6 inh) | AlphaScreen art inactive
